Assays:
[1] = Stability study in mouse serum; assay type: in vitro ADME; conditions: 37 °C; for % of 99mTc radioactivity associated with 99mTcO4−1: mouse serum, 18 h; for % intact when incubated in serum: 18 hrs
Summary of the method: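 Purified 99mTc-labeled test compound (116 μCi, 4.29 MBq) was added to mouse serum containing 0.04% sodium azide, buffered with sodium phosphate pH 7.2, and held at 37 °C. Timed aliquots went to size-exclusion HPLC (TSK G3000SWXL; 0.067 M sodium phosphate/0.10 M KCl, pH 6.8; 1.0 ml/min) with UV and online radioactivity detection. Intact, protein-bound and 99mTcO4− fractions were measured; N ≥ 3.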

[2] = target: human integrin αvβ3 (Homo sapiens, UniProt P05106+P06756); assay: Receptor-binding assay; conditions: 0.8 μM αvβ3, 37 °C, 3 hrs, n = 4
Chain of human integrin αvβ3 (P06756 31-889 limits assumed): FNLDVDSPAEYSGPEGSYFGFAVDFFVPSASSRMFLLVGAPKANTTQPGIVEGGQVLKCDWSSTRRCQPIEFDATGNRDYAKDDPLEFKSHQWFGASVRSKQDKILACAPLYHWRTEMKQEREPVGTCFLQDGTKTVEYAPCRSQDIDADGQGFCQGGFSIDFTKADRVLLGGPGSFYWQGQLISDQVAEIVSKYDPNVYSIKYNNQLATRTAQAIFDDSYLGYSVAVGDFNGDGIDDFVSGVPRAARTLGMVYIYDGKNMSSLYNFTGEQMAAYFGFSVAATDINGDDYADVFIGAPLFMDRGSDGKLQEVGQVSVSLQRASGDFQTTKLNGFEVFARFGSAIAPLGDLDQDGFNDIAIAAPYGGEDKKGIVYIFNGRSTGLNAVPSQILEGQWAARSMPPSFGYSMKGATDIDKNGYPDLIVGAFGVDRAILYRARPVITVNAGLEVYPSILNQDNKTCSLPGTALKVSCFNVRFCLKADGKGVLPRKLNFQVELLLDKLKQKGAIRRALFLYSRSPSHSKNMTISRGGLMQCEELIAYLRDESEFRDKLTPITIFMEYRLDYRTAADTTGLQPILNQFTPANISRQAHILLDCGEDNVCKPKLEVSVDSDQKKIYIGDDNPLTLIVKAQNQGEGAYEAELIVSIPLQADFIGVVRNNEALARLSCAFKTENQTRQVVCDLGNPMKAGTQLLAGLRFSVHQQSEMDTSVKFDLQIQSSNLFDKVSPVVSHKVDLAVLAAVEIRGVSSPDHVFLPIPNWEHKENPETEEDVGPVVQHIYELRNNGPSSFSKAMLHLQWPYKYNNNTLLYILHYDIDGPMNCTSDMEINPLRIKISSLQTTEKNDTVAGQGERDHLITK
Chain of human integrin αvβ3 (P06756 891-1048 partner limits assumed): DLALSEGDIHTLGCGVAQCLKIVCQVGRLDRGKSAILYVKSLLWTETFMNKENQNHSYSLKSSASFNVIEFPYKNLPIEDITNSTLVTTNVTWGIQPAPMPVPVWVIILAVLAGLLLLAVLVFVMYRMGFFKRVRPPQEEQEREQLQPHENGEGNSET
Chain of human integrin αvβ3 (P05106 27-788): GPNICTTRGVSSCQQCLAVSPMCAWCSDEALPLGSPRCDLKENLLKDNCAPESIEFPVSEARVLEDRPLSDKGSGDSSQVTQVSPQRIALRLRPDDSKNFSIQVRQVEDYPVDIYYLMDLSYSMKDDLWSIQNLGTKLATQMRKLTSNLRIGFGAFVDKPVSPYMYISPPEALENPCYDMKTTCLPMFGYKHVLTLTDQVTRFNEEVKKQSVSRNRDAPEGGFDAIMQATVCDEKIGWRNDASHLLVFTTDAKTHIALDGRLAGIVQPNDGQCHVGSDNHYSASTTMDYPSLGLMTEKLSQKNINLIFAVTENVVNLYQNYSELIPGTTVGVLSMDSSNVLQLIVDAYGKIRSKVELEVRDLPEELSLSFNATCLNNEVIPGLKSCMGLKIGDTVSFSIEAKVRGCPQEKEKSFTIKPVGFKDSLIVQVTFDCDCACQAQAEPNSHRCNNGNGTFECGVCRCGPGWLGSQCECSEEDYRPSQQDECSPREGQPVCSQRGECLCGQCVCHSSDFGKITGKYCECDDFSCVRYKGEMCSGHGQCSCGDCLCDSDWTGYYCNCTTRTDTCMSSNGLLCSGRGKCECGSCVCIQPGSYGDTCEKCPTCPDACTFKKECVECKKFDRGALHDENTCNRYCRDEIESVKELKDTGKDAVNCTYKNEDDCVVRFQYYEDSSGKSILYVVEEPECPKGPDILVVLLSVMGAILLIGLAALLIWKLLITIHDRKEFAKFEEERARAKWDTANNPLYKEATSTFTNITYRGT
Summary of the method: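 Purified 99mTc-labeled test compound (1.1×10^6 cpm, <2.5 pmol) was incubated with 2.6 to 51.2 pmol human integrin αvβ3 in PBS pH 7.2 at 37 °C for 3 hrs. Non-specific binding was taken with a 250-fold molar excess of unlabeled antagonist. Bound (7 min) and free (15 min) label were separated by size-exclusion HPLC (TSK G3000SWXL).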

[3] = tested on: receptor-positive M21 human melanoma xenografts; assay: Biodistribution study in nude mice bearing M21 xenografts; assay type: in vivo; conditions: for tumor uptake with co-injection of antagonist: co-injection of 200 μg unlabeled IA; for tumor uptake: 1 h after i.v. injection; for excretion route: inferred from whole-body retention
Summary of the method: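 Athymic nude mice carried s.c. right-flank xenografts from 3 × 10^6 M21 cells (grown in RPMI 1640, 10% FBS, 1% penicillin-streptomycin, 5% CO2). At about 200 mm3 tumor size, mice received i.v. 99mTc-labeled test compound (6.25 μCi, 0.231 MBq/6 pmol in PBS with 1% BSA). They were euthanized at set times for tissue %ID/g and tumor-to-organ ratios; n=4~15 per time point.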

[4] = Stability in PBS; assay type: physicochemical; conditions: 18-h period of incubation
[5] = tested on: αvβ3; conditions: αvβ3 antagonist; not measured here, no ref given; cited from earlier work
[6] = guanidino group of IAC; ref not given; cited from earlier work

## ^99mTc PDA (tricin)/HYNIC-IAC [P2]
[1]
  % of 99mTc radioactivity associated with 99mTcO4−1: 9%
  % intact when incubated in serum: 77%
[2]
  receptor-bindability (% bound to αvβ3): 51.05 ± 14.05%
[3]; 4-h period
  accumulation in liver and intestine compared with P1: significantly higher accumulation
[3]; 1 h
  Tumor-to-organ ratio, Blood: 1.83±0.16
  Tumor-to-organ ratio, Bone: 1.48±0.37
  Tumor-to-organ ratio, Heart: 2.64±0.36
  Tumor-to-organ ratio, Intestine: 0.15±0.01
  Tumor-to-organ ratio, Kidney: 0.62±0.05
  Tumor-to-organ ratio, Liver: 0.46±0.27
  Tumor-to-organ ratio, Lung: 0.83±0.22
  Tumor-to-organ ratio, Muscle: 3.85±1.64
  Tumor-to-organ ratio, Spleen: 1.09±0.15
  Tumor-to-organ ratio, Stomach: 0.40±0.12
  whole-body retention: 57.84 ± 5.15 % ID
  tumor uptake with co-injection of antagonist: 0.96 ± 0.30 % ID/g
[3]
  tumor uptake: 2.13±0.17 % ID/g
  excretion route: excreted to a larger extent via the hepatobiliary system
[3]; 2 h
  Tumor-to-organ ratio, Blood: 2.58±0.25
  Tumor-to-organ ratio, Bone: 2.73±0.54
  Tumor-to-organ ratio, Heart: 3.85±0.57
  Tumor-to-organ ratio, Intestine: 0.11±0.02
  Tumor-to-organ ratio, Kidney: 0.81±0.07
  Tumor-to-organ ratio, Liver: 0.45±0.30
  Tumor-to-organ ratio, Lung: 1.34±0.51
  Tumor-to-organ ratio, Muscle: 5.75±1.56
  Tumor-to-organ ratio, Spleen: 1.95±0.27
  Tumor-to-organ ratio, Stomach: 0.29±0.09
[3]; 4 h
  Tumor-to-organ ratio, Blood: 3.15±0.25
  Tumor-to-organ ratio, Bone: 3.76±1.36
  Tumor-to-organ ratio, Heart: 3.88±0.90
  Tumor-to-organ ratio, Intestine: 0.07±0.00
  Tumor-to-organ ratio, Kidney: 0.78±0.04
  Tumor-to-organ ratio, Liver: 0.40±0.17
  Tumor-to-organ ratio, Lung: 2.71±0.95
  Tumor-to-organ ratio, Muscle: 6.33±1.57
  Tumor-to-organ ratio, Spleen: 1.54±0.40
  Tumor-to-organ ratio, Stomach: 0.27±0.05
  whole-body retention: 54.04 ± 3.57 % ID
[3]; 4 h relative to 1 h
  radioactivity at 1 h remained in the tumor at 4 h: 62%
[4]
  stability in PBS: stable

## ^99mTc EDDA2/HYNIC-IAC [P1]
[1]
  % of 99mTc radioactivity associated with 99mTcO4−1: 3%
  % intact when incubated in serum: 84%
[2]
  receptor-bindability (% bound to αvβ3): 78.02 ± 13.48%
[3]; 4-h period
  tumor uptake value over time: remained relatively unchanged
[3]; 0.3 h
  Tumor-to-organ ratio, Blood: 0.90±0.20
  Tumor-to-organ ratio, Bone: 1.29±0.23
  Tumor-to-organ ratio, Heart: 1.91±0.43
  Tumor-to-organ ratio, Intestine: 0.66±0.07
  Tumor-to-organ ratio, Kidney: 0.51±0.12
  Tumor-to-organ ratio, Liver: 0.72±0.12
  Tumor-to-organ ratio, Lung: 0.72±0.10
  Tumor-to-organ ratio, Muscle: 3.04±0.68
  Tumor-to-organ ratio, Spleen: 0.71±0.07
  Tumor-to-organ ratio, Stomach: 0.54±0.13
[3]; 1 h
  Tumor-to-organ ratio, Blood: 1.38±0.48
  Tumor-to-organ ratio, Bone: 2.12±1.17
  Tumor-to-organ ratio, Heart: 2.48±0.75
  Tumor-to-organ ratio, Intestine: 0.60±0.19
  Tumor-to-organ ratio, Kidney: 0.75±0.28
  Tumor-to-organ ratio, Liver: 0.89±0.27
  Tumor-to-organ ratio, Lung: 1.19±0.43
  Tumor-to-organ ratio, Muscle: 6.11±1.80
  Tumor-to-organ ratio, Spleen: 1.36±0.38
  Tumor-to-organ ratio, Stomach: 0.40±0.20
  whole-body retention: 39.58 ± 2.91 % ID
  tumor uptake with co-injection of antagonist: 0.68 ± 0.06 % ID/g
[3]; 1 h, 0, 10 and 200 μg unlabeled IA
  effect of unlabeled IA co-injection on tumor uptake: blocked by unlabeled IA in a concentration dependent manner
[3]
  tumor uptake: 3.17±0.52 % ID/g
  excretion route: excreted primarily via the renal system
[3]; 2 h
  Tumor-to-organ ratio, Blood: 2.19±0.18
  Tumor-to-organ ratio, Bone: 2.46±0.19
  Tumor-to-organ ratio, Heart: 3.23±0.48
  Tumor-to-organ ratio, Intestine: 0.57±0.07
  Tumor-to-organ ratio, Kidney: 0.85±0.08
  Tumor-to-organ ratio, Liver: 1.02±0.12
  Tumor-to-organ ratio, Lung: 1.50±0.09
  Tumor-to-organ ratio, Muscle: 4.68±0.31
  Tumor-to-organ ratio, Spleen: 1.30±0.12
  Tumor-to-organ ratio, Stomach: 0.43±0.11
[3]; 4 h
  Tumor-to-organ ratio, Blood: 17.11±5.18
  Tumor-to-organ ratio, Bone: 4.78±1.07
  Tumor-to-organ ratio, Heart: 7.62±1.99
  Tumor-to-organ ratio, Intestine: 0.46±0.15
  Tumor-to-organ ratio, Kidney: 1.22±0.32
  Tumor-to-organ ratio, Liver: 1.59±0.72
  Tumor-to-organ ratio, Lung: 2.47±0.49
  Tumor-to-organ ratio, Muscle: 7.84±1.78
  Tumor-to-organ ratio, Spleen: 2.83±0.81
  Tumor-to-organ ratio, Stomach: 1.53±0.80
  whole-body retention: 27.25 ± 3.67 % ID
[4]
  stability in PBS: stable

## CC(C)(CN)CNC(=O)NCCS(=O)(=O)N[C@@H](CNC(=O)c1ccc(OCCNC2=NCCCN2)cc1)C(=O)O.Cl [IAC, 4-[2-(3,4,5,6-tetrahydropyrimidin-2-ylamino)-ethyloxy]benzoyl-2-(S)-[N-(3-aminoneopenta-1-carbamyl)]-aminoethylsulfonylamino-β-alanine hydrochloride]
[5]
  IC50: 2.94 nM
[6]
  pKa: ~ 12
